Reference: ChEMBL document CHEMBL1121770, “Substituted imidazo[2,3-alpha]pyridine-2-carbamate anthelmintics” (1981)

Columns and labels:
Format in all cases: functional
Mus musculus [1] = assay: Compound was administered at 62.5 p.p.m. in the diet of mice, for percent reduction of Nematospiroides dubius in mice
Method in brief: (§1)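 Mouse infection test run by Baker's method, three mice per treated group. Worm counts are averaged per mouse, and percent reduction is derived from them. Reductions below 20% are recorded as 0.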

Mus musculus [2] = assay: Compound was administered at 125 p.p.m. in the diet of mice, for percent reduction of Nematospiroides dubius in mice; method in brief: as §1
Mus musculus [3] = assay: Compound was administered at 500 p.p.m. in the diet of mice, for percent reduction of Nematospiroides dubius in mice; method in brief: as §1
Mus musculus [4] = assay: Compound was administered at 1000 p.p.m. in the diet of mice, for percent reduction of Nematospiroides dubius in mice; method in brief: as §1
Mus musculus [5] = assay: Compound was administered at 250 p.p.m. in the diet of mice, for percent reduction of Nematospiroides dubius in mice; method in brief: as §1

SMILES | Reduction (Mus musculus [1]) | Reduction (Mus musculus [2]) | Reduction (Mus musculus [3]) | Reduction (Mus musculus [4]) | Reduction (Mus musculus [5])
COC(=O)Nc1cn2cc(C(Cl)=C(Cl)Cl)ccc2n1 | 94% | 94% | – | – | –
COC(=O)Nc1cn2ccccc2n1 | – | – | 0% | 54% | –
COC(=O)Nc1cn2cc(Sc3ccccc3)ccc2n1 | 0% | 38% | 100% | – | 98%
COC(=O)Nc1cn2cc([S+]([O-])c3ccccc3)ccc2n1 (centres undefined) | 35% | 100% | – | – | –
CCCSc1ccc2nc(NC(=O)OC)cn2c1 | 0% | 74% | – | – | 100%
CCCOc1ccc2nc(NC(=O)OC)cn2c1 | 0% | 44% | – | – | 74%
COC(=O)Nc1cn2cc(C(=O)c3ccccc3)ccc2n1 | – | – | 0% | 0% | –
COC(=O)Nc1nc2cc(C(Cl)=C(Cl)Cl)ccc2[nH]1 | 57% | 69% | – | – | 99%
CC(C)OC(=O)Nc1ccc2[nH]c(-c3cscn3)nc2c1 [CAMBENDAZOLE] | 0% | 0% | 100% | – | 73%
c1ccc2[nH]c(-c3cscn3)nc2c1 [THIABENDAZOLE] | – | 0% | 86% | 100% | 26%
